Measurements as given in ChEMBL document CHEMBL2163279, “Discovery of novel small molecule inhibitors of dengue viral NS2B-NS3 protease using virtual screening and scaffold hopping” (J Med Chem, 2012).

Experiments:
dengue virus type 2 [1] = assay: Inhibition of Dengue virus 2 NS2B-NS3 protease at 100 uM preincubated for 15 mins before Dabcyl- Lys-Gln-Arg-Arg-Gly-Arg-Ile-Glu-Edans substrate addition by fluorimetric assay
[2] = (§1) Inhibition of Dengue virus 2 NS2B-NS3 protease preincubated for 15 mins before Dabcyl- Lys-Gln-Arg-Arg-Gly-Arg-Ile-Glu-Edans substrate addition by fluorimetric assay; design: species or system dengue virus type 2
[3] = Selectivity index, ratio of CC50 for BHK cells to IC50 for Dengue virus 2 infected in BHK-D2RepT cells; assay type: functional
Method in brief: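 Selectivity index = CC50 / IC50. CC50 is from the 48 h MTT assay in nontransfected BHK cells; IC50 is from the 48 h luciferase read in BHK-D2RepT replicon cells, 96-well format.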

[4] = Cytotoxicity against BHK cells incubated for 48 hrs by MTT assay; assay type: cell-based, Mesocricetus auratus; conditions: hamster
Method in brief: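 Nontransfected BHK cells, about 5×10⁴ per well, were treated the next day with various compound concentrations for 48 h. Viability was measured by MTT. CC50 is the concentration giving 50% of control cell number; mean of three independent experiments.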

dengue virus type 2 [5] = assay: Antiviral activity against Dengue virus 2 infected in BHK-D2RepT cells assessed as reduction in viral replication incubated for 48 hrs by luciferase reporter replicon-based assay; assay type: functional, organism-based
Method in brief: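 Cells used were BHK-D2RepT: BHK carrying a DENV-2 (New Guinea C) firefly-luciferase replicon, maintained in DMEM/10% FBS/200 μg/mL G418. Seeded at 5×10⁴ cells/well for 24 h, then exposed to compound for 48 h (DMSO <0.2%). Medium was replaced before the Bright-Glo luciferase read. Triplicate wells with six control wells. IC50 is the concentration giving 50% of control luciferase signal; mean of three independent experiments.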

dengue virus type 2 [6] = assay: as §1
dengue virus type 2 [7] = assay: Inhibition of Dengue virus 2 NS2B-NS3 protease at 50 uM preincubated for 15 mins before substrate addition
dengue virus type 2 [8] = assay: Inhibition of Dengue virus 2 NS2B-NS3 protease at 25 uM preincubated for 15 mins before substrate addition
dengue virus type 2 [9] = assay: Inhibition of Dengue virus 2 NS2B-NS3 protease at 12.5 uM preincubated for 15 mins before substrate addition

Row | SMILES | inhibition (dengue virus type 2 [1]) | IC50 [2] | further results
1 | NS(=O)(=O)c1ccc(N/N=C/c2cc(C(=O)N/N=C\Cc3ccccc3)c3ccccc3n2)cc1 | 31.1% | > 100 µM | 
2 | NS(=O)(=O)c1ccc(N/N=C/c2cc(C(=O)NCCCc3ccccc3)c3ccccc3n2)cc1 | 20.6% | > 100 µM | 
3 | O=C(N/N=C\CCc1ccccc1)c1cc(/C=N/Nc2cccc(C(F)(F)F)c2)nc2ccccc12 | 20.9% | > 100 µM | 
4 | NS(=O)(=O)c1ccc(N/N=C/c2cc(C(=O)N/N=C/c3cccc(O)c3)c3ccccc3n2)cc1 |  | 7.83 µM | 
5 | O=C(CCCC(=O)/C(=C\c1ccc2c(c1)OCO2)CC(=O)c1ccccc1)OCCCl |  | 242 µM | 
6 | O=C(N/N=C\Cc1ccccc1)c1cc(/C=N/Nc2cccc(Br)c2)nc2ccccc12 |  | 9.45 µM | Ratio CC50/IC50 [3]: >4.1; CC50 at 48 h [4]: > 100 µM; IC50 (dengue virus type 2 [5]): 24.7 µM
7 | CCOC(=O)c1cc(/C=N/Nc2nc3ccccc3[nH]2)cc(/C=N/Nc2nc3ccccc3[nH]2)c1 |  | 29.5 µM | 
8 | O=C(N/N=C\C=C\c1ccccc1)c1cc(/C=N/Nc2cccc(C(F)(F)F)c2)nc2ccccc12 | 27.4% | > 100 µM | 
9 | O=C(N/N=C/CCc1ccccc1)c1cc(/C=N/Nc2cccc(Cl)c2)nc2ccccc12 |  | 29 µM | 
10 | CCOC(=O)c1cc(/C=N/N2C(=O)c3ccccc3C2=O)c(O)c(/C=N/N2C(=O)c3ccccc3C2=O)c1 | 28% | > 100 µM | 
11 | CCOC(=O)c1cc(/C=N/Nc2nc3ccccc3[nH]2)c(O)c(/C=N/Nc2nc3ccccc3[nH]2)c1 |  | 13.1 µM | Ratio CC50/IC50 [3]: 0.4; CC50 at 48 h [4]: 12.6 µM; IC50 (dengue virus type 2 [5]): 35.9 µM; inhibition (dengue virus type 2 [6]): Dose-dependent effect
12 | CCOC(=O)c1cc(/C=N/Nc2ccc([N+](=O)[O-])cc2)c(O)c(/C=N/Nc2ccc([N+](=O)[O-])cc2)c1 |  | 14.6 µM | 
13 | O=C(O)c1cccc(N/N=C/c2cc(C(=O)NCCCCc3ccccc3)c3ccccc3n2)c1 |  | 35.3 µM | Ratio CC50/IC50 [3]: 4.5; CC50 at 48 h [4]: 49.7 µM; IC50 (dengue virus type 2 [5]): 11 µM
14 | O=C(N/N=C\CCc1ccccc1)c1cc(/C=N/Nc2cccc(Br)c2)nc2ccccc12 |  | 19.9 µM | 
15 | COc1c(C)c2c(c(O)c1C/C=C(\C)CCC(=O)O)C(=O)OC2 [MYCOPHENOLIC ACID] |  |  | Ratio CC50/IC50 [3]: 2.7; CC50 at 48 h [4]: 1.9 µM; IC50 (dengue virus type 2 [5]): 0.7 µM
16 | COc1ccc(-c2csc(N3N=C(c4ccc([N+](=O)[O-])cc4)/C(=N\Nc4ccc(C(N)=O)cc4)C3=O)n2)cc1 |  | 220 µM | 
17 | CCOC(=O)c1cc(/C=N/Nc2ccc(C(C)C)cc2)c(O)c(/C=N/Nc2ccc(C(C)C)cc2)c1 |  | 39.5 µM | Ratio CC50/IC50 [3]: 3.7; CC50 at 48 h [4]: 29.7 µM; IC50 (dengue virus type 2 [5]): 8 µM
18 | COc1cc(/C=C/C(=O)CC(=O)/C=C/c2ccc(O)c(OC)c2)ccc1O [CURCUMIN] |  |  | Ratio CC50/IC50 [3]: 3.5; CC50 at 48 h [4]: 14.8 µM; IC50 (dengue virus type 2 [5]): 4.2 µM

Row | SMILES | inhibition (dengue virus type 2 [1]) | IC50 [2] | further results
19 | NS(=O)(=O)c1ccc(N/N=C/c2cc(C(=O)N/N=C\CCc3ccccc3)c3ccccc3n2)cc1 |  | 36 µM | 
20 | O=C(NCCCCc1ccccc1)c1cc(/C=N/Nc2cccc(Br)c2)nc2ccccc12 | 30.6% | > 100 µM | 
21 | Oc1c(/C=N/Nc2nc3ccccc3[nH]2)cccc1/C=N/Nc1nc2ccccc2[nH]1 | 31.9% | > 100 µM | 
22 | CCNC(=S)N/N=C\c1cc(C(=O)OCC)cc(/C=N\NC(=S)NCC)c1O | 28.2% | > 100 µM | 
23 | O=C(NCCCc1ccccc1)c1cc(/C=N/Nc2cccc(Cl)c2)nc2ccccc12 | 32.1% | > 100 µM | 
24 | O=C(N/N=C\Cc1ccccc1)c1cc(/C=N/Nc2cccc(C(F)(F)F)c2)nc2ccccc12 |  | 19.8 µM | Ratio CC50/IC50 [3]: 0.2; CC50 at 48 h [4]: 16.4 µM; IC50 (dengue virus type 2 [5]): 73.4 µM
25 | O=C(N/N=C\Cc1ccccc1)c1cc(/C=N/Nc2cccc(Cl)c2)nc2ccccc12 |  | 28.1 µM | Ratio CC50/IC50 [3]: 0.3; CC50 at 48 h [4]: 19.7 µM; IC50 (dengue virus type 2 [5]): 61.3 µM
26 | O=C(N/N=C\C=C\c1ccccc1)c1cc(/C=N/Nc2cccc([N+](=O)[O-])c2)nc2ccccc12 |  | 22 µM | Ratio CC50/IC50 [3]: 0.3; CC50 at 48 h [4]: 25 µM; IC50 (dengue virus type 2 [5]): 74.9 µM
27 | NS(=O)(=O)c1ccc(N/N=C/c2cc(C(=O)NCCCCc3ccccc3)c3ccccc3n2)cc1 | 29.4% | > 100 µM | 
28 | CCOC(=O)c1cc(/C=N/NC(=O)Nc2ccccc2)c(O)c(/C=N/NC(=O)Nc2ccccc2)c1 | 44.1% | > 100 µM | 
29 | O=C(N/N=C\C=C\c1ccccc1)c1cc(/C=N/Nc2cccc(Cl)c2)nc2ccccc12 |  | 14.3 µM | 
30 | CCOC(=O)c1cc(C)c(O)c(/C=N/Nc2nc3ccccc3[nH]2)c1 |  | 48.6 µM | 
31 | CCOC(=O)c1cc(/C=N/NC(=O)c2ccc3c(c2)OCO3)c(O)c(/C=N/NC(=O)c2ccc3c(c2)OCO3)c1 | 35.4% | > 100 µM | 
32 | NS(=O)(=O)c1ccc(N/N=C/c2cc(C(=O)N/N=C\C=C\c3ccccc3)c3ccccc3n2)cc1 |  | 7.46 µM | inhibition (dengue virus type 2 [6]): Dose-dependent effect; inhibition (dengue virus type 2 [7]): 63.3%; inhibition (dengue virus type 2 [8]): 37.1%; inhibition (dengue virus type 2 [9]): 21.4%
33 | O=C(NCCCc1ccccc1)c1cc(/C=N/Nc2cccc(Br)c2)nc2ccccc12 | 24.2% | > 100 µM | 
34 | CCOC(=O)c1cc(/C=N\NC(N)=S)c(O)c(/C=N\NC(N)=S)c1 | 24.4% | > 100 µM | 
35 | O=C(O)c1cccc(N/N=C/c2cc(C(=O)NCCCc3ccccc3)c3ccccc3n2)c1 |  | 41.2 µM | Ratio CC50/IC50 [3]: 2.1; CC50 at 48 h [4]: 64.3 µM; IC50 (dengue virus type 2 [5]): 30.9 µM
